For experiment [1], the target named is T1, Serotonin (5-HT) receptor (Rattus norvegicus) (UniProt P35563+P35365+P32305+P31388+Q9JJ16+P28564+P30994+Q62758+P08909+P14842+P30940+P35364+P19327+P28565). The experiment is described as follows: Evaluated for receptor mediated feedback inhibition of 5-HTP formation in limbic tissue of rat brain when administered subcutaneously. The conditions noted are these: Limbic system. In kind it is functional, tissue-based. Summed up:
(§1)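 Reserpinized male Sprague-Dawley rats (200–300 g), compounds in saline (occasionally a few drops of glacial acetic acid and/or warming), near-neutral pH, given sc at 5 or 10 mL/kg. Reserpine was in acetic acid/5.5% glucose. 5-HTP formation was measured in the brain part. The ED50 is the dose giving a half-maximal decrease, from dose-response curves of four to six doses (n = 3-4).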

Experiment [2] has as its target T1, Serotonin (5-HT) receptor (Rattus norvegicus). The experiment can be described thus: Evaluated for receptor mediated feedback inhibition of 5-HTP formation in striatum tissue of rat brain when administered subcutaneously. In kind it is functional, tissue-based. The method, boiled down: as §1
Experiment [3] has the same target. The experiment can be described thus: Evaluated for receptor mediated feedback inhibition of 5-HTP formation in hemisphere of rat brain when administered subcutaneously. The format is functional. The method, boiled down: as §1

Each structure is given as a SMILES string.

As to `CCCN(CCC)C1CC1c1ccccc1O` (single isomer, unassigned; (+)), the results for the ED50 in experiment [1], in experiment [2] and in experiment [3] were over 50 µmol/kg, 14.5 µmol/kg and over 50 µmol/kg, respectively.
`CCCN(CCC)C1CC1c1ccc(O)cc1` (stereo not given): the ED50 in experiment [1], in experiment [2] and in experiment [3] was over 50 µmol/kg each time.
On to `CCCCN(CCCC)C1CC1c1cccc(O)c1` (stereo not given), for which the ED50 in experiment [1], in experiment [2] and in experiment [3] was over 50 µmol/kg in each case.
Regarding `CCCN(CCC)C1CC1c1cccc(OC)c1` (stereo not given), the ED50 in experiment [1] came out at 2.06 µmol/kg; in experiment [2], 1.17 µmol/kg; in experiment [3] it was 1.43 µmol/kg.
Turning to `CCCN(CCC)C1CC1c1cccc(O)c1` (stereo in doubt; 18), the ED50 is 0.66 µmol/kg in experiment [1], 0.47 µmol/kg in experiment [2] and 0.58 µmol/kg in experiment [3].
On to `CCCN(CCC)C1CC1c1cccc(O)c1` (single isomer, unassigned; (-)), for which the ED50 turned out to be 0.34 µmol/kg in experiment [1], 0.28 µmol/kg in experiment [2] and 0.35 µmol/kg in experiment [3].
As for `CN(C)C1CC1c1cccc(O)c1` (stereo not given), the ED50 in experiment [1] was determined as 10.8 µmol/kg; in experiment [2], 8.59 µmol/kg; in experiment [3] it was 25.1 µmol/kg.
On to `CCCN(CCC)C1CC1c1ccc(O)c(O)c1` (stereo not given), for which the ED50 in experiment [1], in experiment [2] and in experiment [3] was over 50 µmol/kg in each case.
`CCCCN(CCCC)C1CC1c1ccccc1O` (stereo not given): the ED50 in experiment [1], in experiment [2] and in experiment [3] was over 50 µmol/kg each time.
Regarding `CN(C)C1CC1c1ccccc1O` (stereo not given), the ED50 in experiment [1] came to 6.2 µmol/kg; in experiment [2] it was 3.45 µmol/kg; in experiment [3] it was 9.31 µmol/kg.
Take `CCN(CC)C1CC1c1ccccc1O` (stereo not given): the ED50 in experiment [1] came to 0.82 µmol/kg; in experiment [2] it was 1.2 µmol/kg; in experiment [3], 0.8 µmol/kg.
As to `CCN(CC)C1CC1c1cccc(O)c1` (stereo not given), the values for the ED50 in experiment [1], in experiment [2] and in experiment [3] were 0.34 µmol/kg, 0.32 µmol/kg and 0.4 µmol/kg, respectively.
Take `CCCN(CCC)C1CC1c1cccc(O)c1` (stereo in doubt; (+)-18): the ED50 in experiment [1], in experiment [2] and in experiment [3] was over 50 µmol/kg each time.
As to `CCCN(CCC)C1CC1c1ccccc1O` (stereo in doubt; 8), the ED50 in experiment [1] was 0.41 µmol/kg; in experiment [2], 0.36 µmol/kg; in experiment [3], 0.36 µmol/kg.
Consider `CCCN(CCC)C1CC1c1ccccc1O` (single isomer, unassigned; (-)), for which the ED50 in experiment [1] worked out at 0.28 µmol/kg; in experiment [2], 0.26 µmol/kg; in experiment [3], 0.38 µmol/kg.
In the case of `CCCN(CCC)C1CC1c1ccccc1OC` (stereo not given), the ED50 came out at 0.93 µmol/kg in experiment [1] and 0.72 µmol/kg in experiment [3].
Turning to `CCCN(CCC)[C@@H]1CCc2cccc(O)c2C1`, the ED50 came to 0.061 µmol/kg in experiment [1], 0.065 µmol/kg in experiment [2] and 0.077 µmol/kg in experiment [3].

(Values after ChEMBL document CHEMBL1124279, “N,N-Dialkylated monophenolic trans-2-phenylcyclopropylamines: novel central 5-hydroxytryptamine receptor agonists” (J Med Chem, 1988).)
